Experiment [1] has as its target Cannabinoid receptor 2 (Mus musculus) (UniProt P47936). Kind of experiment: Binding affinity to cannabinoid CB2 receptor in non transfected BALB/c mouse CD4+ T cells at 1 uM after 30 mins using PE-conjugated […] antibody staining by confocal microscopic analysis. The class given is cell-based. The following applies: T-cell. The procedure, abridged:
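T cells were purified from peripheral lymph nodes of BALB/c mice and stained with PE-conjugated anti-CD4 antibody plus NBD-labelled probe at 0.1, 1.0 or 5 µM. Incubation on ice for 30 min is stated for the 5 µM condition. CD4+ cells were imaged by confocal microscopy (x40).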

The next experiment deals with Cannabinoid receptor 2 (Homo sapiens, UniProt P34972). The experiment can be described thus: Displacement of [3H]-CP55940 from human recombinant cannabinoid CB2 receptor expressed in CHO-K1 cells. The class given is cell-based.
Chain of Cannabinoid receptor 2 (P34972 whole entry): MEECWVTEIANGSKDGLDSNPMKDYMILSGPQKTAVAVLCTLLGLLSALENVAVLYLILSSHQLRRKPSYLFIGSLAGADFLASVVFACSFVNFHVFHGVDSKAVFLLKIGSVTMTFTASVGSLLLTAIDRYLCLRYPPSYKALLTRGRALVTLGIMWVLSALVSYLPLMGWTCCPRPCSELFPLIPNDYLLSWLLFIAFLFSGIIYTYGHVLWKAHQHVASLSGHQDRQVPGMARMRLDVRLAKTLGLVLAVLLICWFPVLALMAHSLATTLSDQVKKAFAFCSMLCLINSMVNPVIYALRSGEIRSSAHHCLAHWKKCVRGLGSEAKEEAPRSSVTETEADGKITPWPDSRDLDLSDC
For experiment [2], the target named is Cannabinoid receptor 2 (Mus musculus) (UniProt P47936). Kind of experiment: Binding affinity to cannabinoid CB2 receptor in non transfected BALB/c mouse CD4+ T cells after 30 mins […] by confocal microscopic analysis in presence of CB2 receptor agonist GW842166X. The following applies: T-cell. Type of experiment: cell-based.
Chain of Cannabinoid receptor 2 (Mus musculus) (P47936 whole entry): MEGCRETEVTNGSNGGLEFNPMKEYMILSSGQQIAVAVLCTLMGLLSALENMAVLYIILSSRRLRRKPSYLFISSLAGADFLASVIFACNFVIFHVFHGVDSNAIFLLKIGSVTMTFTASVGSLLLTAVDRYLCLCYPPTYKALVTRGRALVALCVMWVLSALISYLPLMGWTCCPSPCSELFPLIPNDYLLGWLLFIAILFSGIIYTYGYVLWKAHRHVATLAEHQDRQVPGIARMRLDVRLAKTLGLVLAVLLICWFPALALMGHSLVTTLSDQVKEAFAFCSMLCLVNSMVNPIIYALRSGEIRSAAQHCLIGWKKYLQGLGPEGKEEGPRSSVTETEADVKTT
Experiment [3] has as its target T1, 5-hydroxytryptamine receptor 2C (Homo sapiens) (UniProt P28335).
T1 sequence (whole entry): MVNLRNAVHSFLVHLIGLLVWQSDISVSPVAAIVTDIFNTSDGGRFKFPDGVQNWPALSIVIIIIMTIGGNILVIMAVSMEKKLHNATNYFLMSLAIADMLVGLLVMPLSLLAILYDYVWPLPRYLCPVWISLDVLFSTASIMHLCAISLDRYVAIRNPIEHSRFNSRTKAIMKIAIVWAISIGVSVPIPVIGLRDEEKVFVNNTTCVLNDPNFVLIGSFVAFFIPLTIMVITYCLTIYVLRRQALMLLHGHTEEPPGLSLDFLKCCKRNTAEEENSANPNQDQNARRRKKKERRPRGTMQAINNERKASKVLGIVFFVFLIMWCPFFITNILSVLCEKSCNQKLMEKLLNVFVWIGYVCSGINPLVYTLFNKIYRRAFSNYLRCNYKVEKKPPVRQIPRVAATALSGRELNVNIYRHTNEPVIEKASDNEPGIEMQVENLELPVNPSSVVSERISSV
Kind of experiment: Displacement of [3H]-mesulergine from 5HT2C receptor at 10 uM. The procedure, abridged: (§1)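 Single-point competitive radioligand binding screen at 10 µM test concentration, measured as % inhibition of radioligand binding. Radioligands: [3H]CP55940 for CB1, [3H]ketanserin for 5-HT2A, [3H]mesulergine for 5-HT2C. Run by the NIMH Psychoactive Drug Screening Program.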

The target in experiment [4] is Cannabinoid receptor 2 (Mus musculus) (UniProt P47936). Kind of experiment: Binding affinity to cannabinoid CB2 receptor in non transfected BALB/c mouse CD4+ T cells at 5 uM after 30 mins […] by confocal microscopic analysis. The class given is cell-based. The following applies: T-cell.
For experiment [5], the target named is 5-hydroxytryptamine receptor 2A (Homo sapiens) (UniProt P28223). The experiment can be described thus: Displacement of [3H]-kentanserin from 5HT2A receptor at 10 uM. The procedure, abridged: as §1
Chain of 5-hydroxytryptamine receptor 2A (Homo sapiens) (P28223 whole entry): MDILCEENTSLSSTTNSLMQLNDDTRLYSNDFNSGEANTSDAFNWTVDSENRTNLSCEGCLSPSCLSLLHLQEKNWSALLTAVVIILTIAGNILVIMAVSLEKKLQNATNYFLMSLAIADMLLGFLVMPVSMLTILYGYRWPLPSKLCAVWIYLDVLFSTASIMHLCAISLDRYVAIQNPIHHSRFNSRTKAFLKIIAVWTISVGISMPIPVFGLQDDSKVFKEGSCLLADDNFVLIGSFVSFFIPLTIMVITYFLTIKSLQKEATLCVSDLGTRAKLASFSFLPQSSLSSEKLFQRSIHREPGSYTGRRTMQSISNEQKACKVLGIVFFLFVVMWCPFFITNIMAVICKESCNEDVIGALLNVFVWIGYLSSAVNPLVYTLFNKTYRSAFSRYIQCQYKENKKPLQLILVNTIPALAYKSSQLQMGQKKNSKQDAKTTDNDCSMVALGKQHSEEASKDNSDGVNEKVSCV
Experiment [6] has as its target Cannabinoid receptor 2 (Mus musculus) (UniProt P47936). The experiment can be described thus: Binding affinity to cannabinoid CB2 receptor in mouse B lymphocytes at 5 uM after 30 mins using PE-conjugated anti-B220 antibody staining by flow cytometric analysis in presence of GW842166X. The class given is cell-based. The procedure, abridged: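 Mouse lung mononuclear cells, prepared by collagenase digestion, were first preincubated on ice for 5 min with the CB2 agonist GW842166X at 100 µM. They were then stained with PE-conjugated anti-B220 antibody and NBD-labelled probe at 5 µM on ice for 30 min, and analysed by flow cytometry.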

Experiment [7] shares this target. The experiment can be described thus: Binding affinity to cannabinoid CB2 receptor in mouse B lymphocytes at 5 uM after 30 mins using PE-conjugated anti-B220 antibody staining by flow cytometric analysis. The class given is cell-based. Put shortly:
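Lung mononuclear cells from mice were prepared by collagenase digestion of lung tissue. They were stained with PE-conjugated anti-B220 antibody and NBD-labelled probe at 5 µM on ice for 30 min, then analysed by flow cytometry.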

The target is the same in experiment [8]. Kind of experiment: Binding affinity to cannabinoid CB2 receptor in non transfected BALB/c mouse CD4+ T cells at 0.1 uM after 30 mins using […] by confocal microscopic analysis. The following applies: T-cell. Type of experiment: cell-based.
Experiment [9] deals with Cannabinoid receptor 1 (Homo sapiens) (UniProt P21554). Kind of experiment: Displacement of [3H]-CP55940 from cannabinoid CB1 receptor at 10 uM. The procedure, abridged: as §1
Chain of Cannabinoid receptor 1 (Homo sapiens) (P21554 whole entry): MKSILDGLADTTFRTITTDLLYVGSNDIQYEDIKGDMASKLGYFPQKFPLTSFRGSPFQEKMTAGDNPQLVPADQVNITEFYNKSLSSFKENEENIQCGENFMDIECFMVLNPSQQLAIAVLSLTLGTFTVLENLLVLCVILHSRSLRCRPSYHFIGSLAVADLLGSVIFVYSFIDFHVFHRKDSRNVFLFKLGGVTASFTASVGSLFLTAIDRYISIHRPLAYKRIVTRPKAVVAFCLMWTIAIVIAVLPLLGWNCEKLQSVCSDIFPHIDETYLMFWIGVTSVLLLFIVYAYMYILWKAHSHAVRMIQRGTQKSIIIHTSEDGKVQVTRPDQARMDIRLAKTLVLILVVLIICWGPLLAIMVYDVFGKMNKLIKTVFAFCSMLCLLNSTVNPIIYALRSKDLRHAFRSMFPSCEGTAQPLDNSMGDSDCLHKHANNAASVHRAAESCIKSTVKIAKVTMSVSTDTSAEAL

pKi: −log10 of the molar value. The source made the active and inactive calls. The rule behind the calls is not given here. Where only a bound is given, the exact number is not on record here.

For `CCCCCN1C(=O)/C(=N\NC(=O)CN(C)c2ccc([N+](=O)[O-])c3nonc23)c2ccc(OC)cc21`, the outcome in experiment [1], in [2], in experiment [6] and in experiment [8] was inactive. The pKi on Cannabinoid receptor 2 was 6.41. Further, the inhibition in experiment [3], in experiment [5] and in [9] was less than 40% throughout. The outcome in experiment [4] and in [7] was Active.

Source of the values: ChEMBL document CHEMBL1833906, “Design and evaluation of a novel fluorescent CB2 ligand as probe for receptor visualization in immune cells” (Bioorg Med Chem Lett, 2011).
